Screens deposited in PubChem by Sanford-Burnham Center for Chemical Genomics.
These entries were drawn from the full list.
Apaf1 activ: activates human Apaf-1 apoptosome; Apaf-1 apoptosome caspase-3 activation, DEVD-Rh110 fluorescence; stronger effect = lower value; activity change, negative = activation, % at 20 µM; 0.31% of 330,000 active; AID 489031;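 active = activity change at or below -40% at 20 µM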
Target sequence (O14727 whole entry, looked up): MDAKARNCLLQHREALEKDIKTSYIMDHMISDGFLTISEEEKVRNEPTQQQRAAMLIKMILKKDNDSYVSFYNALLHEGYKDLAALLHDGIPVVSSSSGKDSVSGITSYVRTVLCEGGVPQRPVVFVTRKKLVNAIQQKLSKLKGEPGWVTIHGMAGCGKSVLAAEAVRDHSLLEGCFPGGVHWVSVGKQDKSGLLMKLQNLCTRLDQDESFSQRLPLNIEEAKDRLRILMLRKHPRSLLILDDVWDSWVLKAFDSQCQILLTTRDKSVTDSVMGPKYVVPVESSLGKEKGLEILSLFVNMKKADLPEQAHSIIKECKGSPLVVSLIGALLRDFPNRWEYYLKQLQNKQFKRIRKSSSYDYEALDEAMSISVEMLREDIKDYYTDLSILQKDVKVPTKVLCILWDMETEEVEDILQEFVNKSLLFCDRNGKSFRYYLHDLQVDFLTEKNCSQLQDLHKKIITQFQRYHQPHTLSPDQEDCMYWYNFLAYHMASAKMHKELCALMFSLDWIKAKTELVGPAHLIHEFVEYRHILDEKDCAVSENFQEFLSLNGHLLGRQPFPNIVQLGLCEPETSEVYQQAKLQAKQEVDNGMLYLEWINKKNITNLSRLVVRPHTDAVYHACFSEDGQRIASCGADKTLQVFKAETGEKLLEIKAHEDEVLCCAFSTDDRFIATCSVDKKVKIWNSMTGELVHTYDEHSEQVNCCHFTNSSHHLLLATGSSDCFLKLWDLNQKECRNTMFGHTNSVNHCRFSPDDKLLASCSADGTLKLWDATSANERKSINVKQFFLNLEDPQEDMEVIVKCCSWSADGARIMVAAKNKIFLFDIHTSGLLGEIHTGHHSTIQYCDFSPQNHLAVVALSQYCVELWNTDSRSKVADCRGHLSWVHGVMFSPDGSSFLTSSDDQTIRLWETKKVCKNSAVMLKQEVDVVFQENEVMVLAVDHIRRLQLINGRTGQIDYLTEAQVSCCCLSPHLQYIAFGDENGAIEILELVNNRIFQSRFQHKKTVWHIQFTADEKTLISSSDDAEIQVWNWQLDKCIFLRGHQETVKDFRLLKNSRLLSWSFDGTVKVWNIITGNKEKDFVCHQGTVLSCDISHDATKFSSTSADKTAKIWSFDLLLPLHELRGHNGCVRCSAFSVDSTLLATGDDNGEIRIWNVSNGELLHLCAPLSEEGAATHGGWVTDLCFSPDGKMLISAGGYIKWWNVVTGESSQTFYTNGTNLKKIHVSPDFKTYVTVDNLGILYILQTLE
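System: Reconstituted apoptosome of Apaf-1, cytochrome c, caspase-9, procaspase-3 | Reagent: dATP, cytochrome c, and (Z-DEVD)2-Rh110 caspase-3 substrate | Times: 30 min compound preincubation and 50 min reaction, both room temperature | Detection: Caspase-3-released Rh110 fluorescence, 540 nm emission, 480 nm excitation | Measure: Caspase-3 activity via Apaf-1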
Rh110 interf act: counter-screen for Apaf-1 activators: fluorescence interference | shares compounds with Apaf1 activ | Rh110 fluorescence interference, quenched caspase reaction, Ex480/Em540 | fluorescence interference (activity change), % at 20 µM, hits read low | 980 tested, under 10 active;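 active = mean activity change at or below -40% when tested at 20 µM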
Apaf-1 act conf: confirmation of human Apaf-1 activators; shares compounds with Apaf1 activ; reconstituted apoptosome caspase-3 activity, DEVD-Rh110 fluorescence; stronger effect = lower value; activity change, negative = activation, % at 20 µM; 5% of 980 active; AID 504617;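 active = mean activity change at or below -40%, meaning activation of 40% or more, at 20 µM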
Apaf1 act interf: shows fluorescence interference in the Apaf-1 activator assay format | shares compounds with Apaf1 activ | fluorescence interference counterscreen | EC50, µM | 55 tested, under 10 active | AID 588592; call rule not given here
Large screens that a line does not name were inactive (follow-up assays come after a bar, where shown).

Cc1cc(C(=O)N/N=C2\CC(=O)c3ccccc32)c(C)n1-c1ccc(F)cc1	none
C=CCOc1c(Cl)cc(CNc2ccc(N(C)C)cc2)cc1OC	none
CCCC(=Nc1ccc(N)cc1)C1=C(O)C(C(=O)OC)C(C)(C)CC1=O (stereo unspecified)	none
O=C(NC1CCCC1)c1ccc2nc(-c3ccco3)c(-c3ccco3)nc2c1	none
CCN(CC)c1ccc(N=Cc2ccc([N+](=O)[O-])o2)cc1	none
COc1ccc(-c2[nH]nc3oc(=O)cc(C)c23)cc1	Apaf1 activ -135 | Rh110 interf act inactive | Apaf-1 act conf inactive
COc1ccc(-c2sc3cc4c(cc3c2-c2ccc(OCCN3CCCCC3)cc2)OCO4)cc1	none
O=C1/C(=C/Nc2ccc3c(c2)OCO3)CCc2ccccc21	none
Cc1cc(Nc2cccc(Cl)c2)nc(NCc2ccccc2)n1	none
CC(=O)c1ccc(N2CCN(S(=O)(=O)c3ccc4c5c3CC(=O)N5CC(C)S4)CC2)cc1 (stereo unspecified)	none
CCCCn1c(=O)[nH]c(=O)c2c1nc(-c1ccc([N+](=O)[O-])cc1)n2CC	Apaf1 activ -45 | Rh110 interf act inactive | Apaf-1 act conf inactive
O=C1C(SCCO)=C(SCCO)C(=O)c2ccccc21	none
CN(CC(=O)Nc1cccc(F)c1)C(=O)c1sc2ccccc2c1Cl	none
Cc1cccc(CC(=O)NCCn2c(C)cc3ccccc32)c1	none
O=C(O)CCN1C(=O)/C(=C\c2ccc(OCc3ccccc3)c(OCc3ccccc3)c2)SC1=S	Apaf1 activ -56.3 | Rh110 interf act inactive | Apaf-1 act conf -78.8 | Apaf1 act interf inactive
Cc1noc(C)c1NC(=O)N(C)C[C@H]1Oc2ccc(NC(=O)CCN3CCOCC3)cc2C(=O)N([C@H](C)CO)C[C@@H]1C	Apaf1 activ -46 | Rh110 interf act inactive | Apaf-1 act conf inactive
Cc1ccc2c(c1)c(=O)c1c3n2CCN(C(=O)CCl)C3CC1 (stereo unspecified)	none
Cc1ccc(S(=O)(=O)CCC(=O)NCc2ccccc2)cc1	Apaf1 activ -64 | Rh110 interf act inactive | Apaf-1 act conf inactive
C[C@@H]1[C@H]2[C@@H]3CC[C@@H](C3)[C@H]2CN[C@H]1c1cn(Cc2ccccc2)c2ccccc12	none
Cc1cccc(NC(=O)CN2CCN(C(=O)c3oc4c(Cl)cccc4c3C)CC2)c1C	none
Cc1ccc(S(=O)(=O)/N=C2\C=C(Nc3cccc(C(=O)O)c3)C(=O)c3ccccc32)c(C)c1	none | Apaf1 act interf inactive
Cc1cc(C)n(CCNC(=O)C2CCC(=O)N(CCc3cccc(F)c3)C2)n1 (stereo unspecified)	Apaf1 activ -456 | Rh110 interf act inactive | Apaf-1 act conf inactive
Cc1nn(-c2ccccc2)c(N2CCCC2)c1/C=C1\N=C(c2ccc(OC(C)C)cc2)OC1=O	none
N#CCCn1[nH]c(-c2ccccc2)cc1=O	none
CCOC(=O)c1cc2cc3ccccc3cc2[nH]1	none
Cc1cccc(NC(=O)CN(C)S(=O)(=O)c2cccc3cccnc23)c1C	Apaf1 activ -164.1 | Rh110 interf act inactive | Apaf-1 act conf inactive
COc1ccc(CC(=O)Nc2ccc(S(=O)(=O)Nc3onc(C)c3C)cc2)cc1OC	Apaf1 activ -90.5 | Rh110 interf act inactive | Apaf-1 act conf inactive
Cc1ccc(NC2=C(N3CCOCC3)C(=O)c3ccccc3C2=O)cc1	none
Cc1cccc(NC(=O)CSCC(=O)N(C)Cc2ccc(Cl)c(Cl)c2)c1	none
COC(=O)c1c(NC(=O)c2ccc(OC(C)C)cc2)sc2c1CC(C)(C)NC2(C)C	none
C/C(=N\NC(=O)c1ccc(NS(=O)(=O)c2cccs2)cc1)c1ccc(Cl)cc1	Apaf1 activ -45.8 | Rh110 interf act inactive | Apaf-1 act conf inactive
O=C1NC2=C(CCc3ccccc32)C(c2ccccc2)N1 (stereo unspecified)	none
O=[N+]([O-])c1cccc(OCc2cn3cccnc3n2)c1	Apaf1 activ -66.0 | Rh110 interf act inactive | Apaf-1 act conf inactive
C(=N\c1c(-c2ccccc2)nc2n1CCS2)/c1ccccc1	none
CCN1CCc2c(sc(NC(=O)c3ccc4ccccc4c3)c2C(N)=O)C1	none
CCCCNc1c(-c2ccc(SC3CCCCC3)cc2)nc2cnccn12	none
Cc1c(CCOC(=O)c2ccc(Cl)cc2Cl)sc[n+]1CC(=O)c1ccc(Br)cc1	none
Oc1ccc(/C=N/N2CCCCC2)c(O)c1O	none
COc1cccc(/C=C2\SC(=S)N(CCCC(=O)N3CCCCC3)C2=O)c1	Apaf1 activ -136.7 | Rh110 interf act inactive | Apaf-1 act conf inactive
COCCN(Cc1ccccc1)C(=O)c1cccc(S(=O)(=O)N2CCN(c3ccccc3)CC2)c1	none
[O-]/C(=C(\C(=S)Nc1cccc2ccccc12)[n+]1ccccc1)c1ccc(Cl)s1	none
OC(c1cc(C(F)(F)F)nc2c(C(F)(F)F)cccc12)C1CCCCN1 (stereo unspecified)	none
COC(=O)CCC(=O)OC1(C)C(=O)C2=CN(C(CO)CO)C(c3ccc(OC)cc3)=CC2=C(Br)C1=O (stereo unspecified)	none
CN(C)CCCN(C(=O)c1ccc(S(=O)(=O)N2CCc3ccccc3C2)cc1)c1nc2ccc(F)cc2s1	none
Cc1noc(NS(=O)(=O)c2ccc(N/C=C\C(=O)c3ccc(F)cc3)cc2)c1C	Apaf1 activ -110.7 | Rh110 interf act inactive | Apaf-1 act conf inactive
COc1cc(C#Cc2c(-c3cncn3C)n(C)c3ccc(-c4cnc(OC)nc4)cc23)cc(OC)c1	none
COCc1c(C(=O)OCC(=O)NCCN2C(=O)CSC2=O)oc2ccccc12	Apaf1 activ -67 | Rh110 interf act inactive | Apaf-1 act conf inactive
Nc1ccc2nn(-c3cccc4ccccc34)nc2c1	none
O=C(Cc1cc(=O)[nH][nH]1)N/N=C/C=C/c1ccccc1	none
ONc1cccnc1-n1nc(C(F)(F)F)cc1C(F)(F)F	none
O=C(c1ccco1)N1CCN(C(c2ccccc2)c2nnnn2Cc2cccs2)CC1 (stereo unspecified)	Apaf1 activ -107 | Rh110 interf act inactive | Apaf-1 act conf inactive
CN(Cc1nccs1)C(=O)CC1C(=O)NCCN1Cc1ccc(-c2ccccc2)cc1 (stereo unspecified)	Apaf1 activ -330 | Rh110 interf act inactive | Apaf-1 act conf inactive
Oc1c(Cl)cc(Cl)c2c1NCCC2	none
O=C1N/C(=C\c2ccc(O)cc2)C(=O)c2ccccc21	none
CCN(c1ccccc1)S(=O)(=O)c1ccc(Cl)c(NC(=O)COC(=O)c2cc(O)c3ccccc3c2O)c1	none
O=C(COc1ccccc1[N+](=O)[O-])N/N=C/c1ccncc1	Apaf1 activ -53 | Rh110 interf act inactive | Apaf-1 act conf inactive
CC(C)(CS(=O)(=O)[O-])NC(=O)CC[N+](C)(C)CCO	Apaf1 activ -597.6 | Rh110 interf act inactive | Apaf-1 act conf -128.0 | Apaf1 act interf inactive
COc1ccc(N2C(=O)CC(N(CCc3ccc(OC)c(OC)c3)C(=S)Nc3ccccc3)C2=O)cc1 (stereo unspecified)	Apaf1 activ -41 | Rh110 interf act inactive | Apaf-1 act conf inactive
COc1ccc(C(=O)N2CCCCCC2)cc1OC1CCN(C(C)C)CC1	Apaf1 activ -68 | Rh110 interf act inactive | Apaf-1 act conf inactive
